Test: Toxicity liver stage against HepG2, at 10uM
Assay type: cell-based
Set-up: test concentration 10 uM, cell line HepG2-A16-CD81EGFP
Details: human, HepG2-A16-CD81EGFP cells; read-out: INHIBITION
In short: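 Uninfected HepG2-A16-CD81EGFP cells, 3 × 10^3 per well, 1536-well, plated on prespotted compound at 10 μM final, parasite-free screening media added to match infected plates; puromycin 10 μM positive, DMSO 0.5% negative; run in parallel with 48 h PbLuc assay at 37 °C, 5% CO2; viability by CellTiter-Glo luminescence, normalized to controls.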

Compound | cytotoxicity at 10 µM
COc1ccc2cccc(CC(=O)NCCc3n[nH]c(=O)[nH]3)c2c1 | -3.59%
O=S(=O)(N1CCCC1)N1C[C@@H](c2cccc(F)c2)[C@@H]2NCCCCC[C@H]21 | -25%
CC(C)(N)CN1CCC(c2nnc(CN3CCCC3)n2C2CC2)CC1 | 19.2%
Cc1cc(OC(F)F)c(C(=O)N2CCC(CN(C)C)CC2)s1 | 6.04%
O=C(c1ccco1)N1CCC(n2nc(-c3cccs3)ccc2=O)CC1 | -32.3%
O=c1[nH]c(-c2ccccc2F)nc2c1CCNC2 | -2.72%
NC(=O)c1csc(N2C[C@@H](CN3CCCCC3)[C@@H](CO)C2)n1 | -1.39%
Cc1cnc(CN2CCN(C(C)c3nc(C(C)C)no3)CC2)cn1 (configuration not stated) | 9.74%
COc1ccccc1OC1CCN(C(=O)C2CCCN(C)C2)CC1 (configuration not stated) | -53.5%
CN(C)C(=O)CNC(CC(F)(F)F)c1ccc(F)cc1 (configuration not stated) | -3.08%
Cc1nn(CC(C)C)c(N(C)C)c1CNCc1ccc2c(c1)OCO2 | -1.05%
COc1ccccc1NC(=O)NCc1nnc(SC)n1C | -0.145%
CSCCC(=O)NCc1cc2n(n1)CCCN(C1CCCCC1)C2 | 19.9%
Cn1cc(C2CCCN2C(=O)c2cnc(-c3ccco3)s2)cn1 (configuration not stated) | 3.88%
CN(C(=O)Cc1coc(-c2cccs2)n1)C1(C#N)CCC1 | 6.52%
CCOC(=O)c1sc2ccsc2c1CNC(=O)CC | -5.7%
c1cncc(-c2nnc([C@H]3CCN(CC4CC4)C3)o2)c1 | 9.06%
Cc1ccc(CN(CCCn2ccnc2)Cc2cnc(N(C)C)nc2)s1 | -12.6%
Cc1csc(CN(C)C(C)C(=O)N2CCc3ccccc3C2)n1 (configuration not stated) | -11.7%
CN(C)Cc1ccnc(C2CCCN2Cc2ccc(F)cn2)n1 (configuration not stated) | -17.7%
Cc1nc(-c2ccc(C(=O)O)cc2)cc(C2CCN(C(C)C)C2)n1 (configuration not stated) | 6.62%

Compound | cytotoxicity at 10 µM
O=C(O)c1cnc(N2CCC(O)CC2)nc1COc1cccc(F)c1 | -9.09%
CCn1ccnc1CN1CCCC1C(=O)Nc1nccs1 (configuration not stated) | -6.7%
COCCN(C)C[C@H]1CC[C@@H](Cc2ccc3c(cnn3C)c2)O1 | 0.255%
O=C(Cc1ccccn1)N1CCN(C(=O)CC2CCCC2)CC1 | -10.5%
O=C(COCc1ccccc1)Nc1ccccn1 | -27.7%
COc1cccc(CN2CCN(c3cccc(C(C)C)n3)CC2)c1F | 4.25%
Cc1c(C2CC2)n[nH]c1NC(=O)C1CCCN(C(=O)NCC(C)C)C1 (configuration not stated) | 13.9%
COc1cc(-c2noc(C(CC(C)C)N3CCCCC3=O)n2)ccn1 (configuration not stated) | -60.8%
CC(O)CN1CCC(CNCc2cccc(C(N)=O)c2)CC1 (configuration not stated) | -8.99%
Cc1nc(CN2CCCn3c(nc(Cn4cncn4)cc3=O)C2)cs1 | 3.75%
Cc1cnn(CC2CCCN2Cc2noc(C)n2)c1 (configuration not stated) | 0.742%
N#Cc1cc(Br)ccc1NC1CCN(CC(N)=O)CC1 | 5.23%
CN1C(=O)C2(CCN(Cc3nccn3C)CC2)c2ccccc21 | 1.49%
Cc1ccsc1C1CCCCCN1Cc1cn(C)nc1C (configuration not stated) | -4.38%
CC(C)N1CCn2c(COCC3CCOCC3)cnc2C1C (configuration not stated) | 8.22%
CC(Nc1cccc(CN2CCOC2=O)c1)C(=O)NC(N)=O (configuration not stated) | -7.44%
O=C(NCc1ccco1)Nc1ccc2nc(N3CCOCC3)oc2c1 | 4.17%
CCCn1ncc2c(C(=O)Nc3n[nH]c(SC)n3)cc(C3CC3)nc21 | 1.52%
O=C(c1cc2c(s1)CCC2)N1CCC(c2cnccn2)CC1 | -2.34%
COc1cc(C)nc(N2CCN(C(=O)CN(C)C3CC3)CC2)n1 | -4.43%
O=C(c1ccsc1)N1CCO[C@@H]2CN(Cc3ccco3)CC[C@@H]2C1 | -98.6%

Compound | cytotoxicity at 10 µM
CN(C)C(=O)CN1CCN(C(=O)c2cnn(-c3ccccc3Cl)c2)CC1 | -3.67%
Nc1nc(CN2CCN(c3nccs3)CC2)cs1 | 4.79%
CC(C)(C)C1CCC(NCCN2CCOCC2)CC1 (configuration not stated) | 0.741%
CCNC(=O)NC(=O)CNc1cccc(C(=O)c2ccccc2)c1 | 3.18%
CCS(=O)(=O)N[C@H]1CN(Cc2noc(COC)n2)C[C@@H]1C1CC1 | -3.22%
O=C(O)c1nnn(-c2ccccc2F)c1-c1ccncc1 | 10.2%
O=C(NC1CCC1)C1CCC2(CN(C(=O)c3ccno3)C2)O1 (configuration not stated) | -134%
CNC(=O)COc1c(F)cc(Br)cc1C(C)=O | 1.44%
COCC1CC2(CCN(C(=O)c3ccc(F)cc3C)CC2)CO1 (configuration not stated) | -108%
CN(C)CCn1c2c(ccc1=O)CCN(C(=O)c1cccs1)CC2 | 0.0915%
CCOCCCNC(=O)CN(c1cccc(F)c1)S(C)(=O)=O | 7.77%
CC(C)N1CCC[C@H]1C(=O)NCC1CCN(c2cnn(C)c(=O)c2)CC1 | 4.75%
O=C(CCN1CCOC(C(F)(F)F)C1)NCc1ccccc1Cl (configuration not stated) | -3.13%
Cc1nc(CNC(=O)Nc2ccc3c(c2)CCCC(=O)N3)sc1C | 5.06%
CCC(C)N(Cc1cccnc1)C(=O)c1ccc(NS(=O)(=O)CC)cc1 (configuration not stated) | 7.1%
O=C(c1cccnc1O)N1CCCC2(C=Cc3ccccc3O2)CC1 (configuration not stated) | 9.02%
Brc1ccc(NCCCOC2CCOCC2)nc1 | 1.52%
CN(C)c1ncccc1CNS(=O)(=O)c1cc(F)ccc1F | 5.67%
Cc1ccc(C(=O)Nc2c(C(=O)N(C)C)nn(C)c2C)cc1C | 11.8%
Cc1cccc(CN2C(=O)CCC23CCN(Cc2cccn2C)CC3)n1 | 5.61%
Cc1cc(C(=O)NCCN2CCCCC2)nn1C(C)(C)C | -3%

Compound | cytotoxicity at 10 µM
CC(C)C(NC(=O)c1ccccc1)C(=O)N1CCC2(CC1)OCCO2 (configuration not stated) | 5.44%
CN1CCc2nc3cc(C(=O)NCc4cccs4)ccc3c(=O)n2CC1 | 0.207%
O=C(C1CCN(c2ccnc3ccc(Br)cc23)CC1)N1CCOCC1 | 15.6%
COc1cccc(-c2nccc(C3CCCN3C)n2)c1 (configuration not stated) | 9.27%
CC(CNC(=O)N1CCNC(=O)CC1)Cc1cccs1 (configuration not stated) | -5.62%
CCN(Cc1ccncc1)C1CCCN(Cc2ccc(F)cc2OC)C1 (configuration not stated) | -3.73%
CNC(=O)[C@H]1CC[C@@H]2[C@@H](CCN2CCOCc2ccccc2)O1 | -109%
Cc1cc(CN(C)C(=O)c2ccc(Cl)cc2N2CCCC2=O)no1 | -15.9%
CSCCC(NC(=O)c1ccco1)C(=O)N(C)Cc1ccsc1 (configuration not stated) | -0.0681%
Cc1cnn(CC(C)NCc2nc(-c3cccnc3)no2)c1 (configuration not stated) | -8.86%
N#CC1(C(=O)N2CCCN(Cc3cscn3)CC2)CCCCC1 | -2.54%
COc1ncccc1C(=O)Nc1cccc(C[S+](C)[O-])c1C (configuration not stated) | 2.28%
Cc1nccn1CCC1CCCCN1C(=O)c1ccc(N(C)C)cc1 (configuration not stated) | 0.811%
Cc1cc(CN(C)C(=O)CN2CC3(CCNCC3)OC2=O)no1 | 3.19%
Fc1cccc(-c2c[nH]c([C@@H]3COCCN3C3CCOCC3)n2)c1 | -1.31%
CCCc1cnc(C)nc1N1CCC(Cn2cc(CO)nn2)CC1 | -4.57%
CN(CCc1ccccc1)C1CCCN(Cc2nccn2C)C1 (configuration not stated) | -18.5%
Cn1cnnc1CC1CCN(Cc2c(Cl)cncc2Cl)CC1 | -9.42%
CS(=O)(=O)CCS(=O)(=O)Cc1cc(Cl)c2c(c1)OCCCO2 | -0.0261%

From ChEMBL document CHEMBL4513216, “Probing the Open Global Health Chemical Diversity Library for Multistage-Active Starting Points for Next-Generation Antimalarials” (ACS Infect Dis, 2020)
